Screens: PubChem BioAssay, The Scripps Research Institute Molecular Screening Center
CHRM4 PAM – CHRM4 positive allosteric modulation | activation, % at 3 µM | 360,000 compounds, 0.4% hits | P08173 | CHO-K1 hM4/Gqi5, Fluo-8 calcium fluorescence, ACh EC20; 0% = ACh EC20, 100% = maximal ACh | AID 624126;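 active = activation above its plate's cutoff, the mean activation of sample wells plus 3 SD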
Target sequence (P08173 whole entry, looked up): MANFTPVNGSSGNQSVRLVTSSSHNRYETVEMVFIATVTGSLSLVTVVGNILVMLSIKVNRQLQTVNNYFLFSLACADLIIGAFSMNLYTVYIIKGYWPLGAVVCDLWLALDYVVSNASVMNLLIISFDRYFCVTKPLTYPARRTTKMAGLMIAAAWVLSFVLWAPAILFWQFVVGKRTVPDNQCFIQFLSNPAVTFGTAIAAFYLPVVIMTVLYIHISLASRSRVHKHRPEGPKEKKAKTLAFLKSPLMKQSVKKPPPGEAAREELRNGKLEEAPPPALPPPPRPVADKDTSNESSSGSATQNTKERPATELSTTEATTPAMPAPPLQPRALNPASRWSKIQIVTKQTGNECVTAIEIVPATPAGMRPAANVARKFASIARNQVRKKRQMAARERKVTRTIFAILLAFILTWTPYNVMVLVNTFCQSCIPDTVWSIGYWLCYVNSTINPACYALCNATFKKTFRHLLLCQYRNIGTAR
M5 antag – CHRM5 antagonism in calcium assay. P08912. CHO-hM5 cells, Fluo-8 calcium fluorescence, ACh EC80. inhibition, % at 3 µM. 360,000 compounds, 0.59% hits;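 active = inhibition above a per-plate cutoff, the mean of that plate's test compounds plus 3 SD, cut at about 27% in these data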
M4 ag – CHRM4 agonism in calcium assay. P08173. CHO-K1 hM4/Gqi5, Fluo-8 calcium fluorescence; vehicle 0%, full acetylcholine response 100%. activation, % at 3 µM. 360,000 compounds, 0.14% hits. AID 624127;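 active = activation above the run mean over all test wells plus 3 SD, cut at about 32% in these data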;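 also: peak over basal fluorescence ratio per well then scaled between controls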
CHRM5 PAM – potentiates acetylcholine response at human M5 receptor; 360,000 compounds, 0.3% hits; CHO-K1 hM5, Fluo-8 calcium, ACh EC20 PAM; 0% = ACh EC20, 100% = ACh EC100; activation, % at 3 µM;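 active = activation above the run cutoff, the mean activation of all test compounds plus 3 SD, cut at about 18% in these data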
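Assay system: CHO-K1 hM5 cells / Incubation: Fluo-8 loading 80 min at 37 °C plus 30 min room temperature / Technique: Fluo-8 calcium dye fluorescence, kinetic read / Repeats: single replicate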
M5 ag – agonists of human muscarinic M5 receptor (CHRM5); activation, % at 3 µM; P08912; AID 624037; 360,000 compounds, 0.19% hits; CHO-K1 hM5 cells, Fluo-8 calcium fluorescence; 0% DMSO wells, 100% maximal acetylcholine response;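 active = activation above the run's mean over test compounds plus 3 SD, cut at about 23% in these data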;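 also: signal is peak over basal fluorescence ratio across the kinetic read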
M4 antag – blocks acetylcholine activation of human M4 receptor; CHO-hM4 cells, ACh EC80, Fluo-8 calcium fluorescence; AID 624125; P08173; inhibition, % at 3 µM; 360,000 compounds, 0.73% hits;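 active = inhibition above its plate's cutoff, the mean inhibition of sample wells plus 3 SD, cut at about 27% in these data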
Large screens that a line does not name were inactive. Compounds with a hit are over-represented: about 1.9% of the library has one in this group of screens.

Cc1cccc2cc(CN(CC3CCCO3)C(=O)NC3CCCCC3)c(=O)[nH]c12 (stereo not drawn)	none
CCN(CC)c1ccc(C2C(C(=O)OCCOC)=C(C)NC3=C2C(=O)CCC3)cc1 (stereo not drawn)	M4 antag 35
COc1cccc(NC(=O)CN(C)C(=O)c2cc(-c3ccccc3)nn2-c2ccccc2)c1	CHRM4 PAM 18
CN(CC(=O)Nc1cccc2ccccc12)C(=O)c1ccc(F)cc1F	CHRM4 PAM 23
COc1ccc(/C=N/NC(=O)c2ccc3ccccc3c2)cc1OS(=O)(=O)c1ccc(NC(C)=O)cc1	M4 antag 27.9
CCNc1nc(NC(C)C)nc(NS(=O)(=O)c2ccc(N)cc2)n1	CHRM4 PAM 30
O=C(Nc1ccc(Cl)c(Cl)c1)Nc1ccc(Br)cc1F	M5 antag 31
CCN(C[C@H]1N[C@@](C)(C(=O)OC)[C@H]2C(=O)N(Cc3ccccc3)C(=O)[C@@H]12)C(=O)Nc1ccc(OC)cc1	none
CC1(C(=O)Nc2ccc3c(c2)OCO3)CCN1C(=O)Cc1ccc(-c2ccccc2)cc1 (stereo not drawn)	M5 antag 30.7, M4 antag 26.7
Cc1ccc(CN2C(=O)CCC2C(=O)NC2CC2)cc1 (stereo not drawn)	CHRM4 PAM 26
O=C(NCc1ccccc1)c1ccc(CS(=O)(=O)c2ccc(Br)cc2)o1	none
NC(Cc1ccc(C(F)(F)F)cc1)c1csc(Nc2ncccn2)n1 (stereo not drawn)	none
O=C(Nc1nnc(COc2ccccc2)s1)c1ccco1	CHRM4 PAM 16.2
O=C(Nc1ccc(Br)c(C(F)(F)F)c1)c1ccccc1	none
O=C(Nc1ccc(Cl)cc1)Nc1cc([N+](=O)[O-])ccc1F	none
Cc1cccc(N(C(=O)CNC(=O)c2ccco2)C(C(=O)NC2CCCC2)c2cccnc2)c1C (stereo not drawn)	none
Cc1cccc(NC(=O)CSCC(=O)NNC(=O)c2ccoc2C)c1	CHRM4 PAM 23
COc1ccc2c(c1)OC[C@H]1[C@H]2N2C(=O)c3ccc(C)cc3NC(=O)[C@@]2(C)[C@H]1c1ccccc1	none
CN(C)CCCNC(=S)NCC(c1ccc(Cl)cc1Cl)c1c[nH]c2ccccc12 (stereo not drawn)	M4 antag 29
COc1ccc(NC(=O)c2cc([N+](=O)[O-])ccc2N2CCCC2)cc1S(N)(=O)=O	none
CC1=C(C(=O)OCC2CCCO2)C(c2ccc(C)cc2)C2=C(CCCC2=O)N1 (stereo not drawn)	CHRM5 PAM 20
COc1ccc(S(=O)(=O)N2CCCCC2)cc1NC(=O)CN(Cc1ccco1)Cc1ccco1	M5 antag 43, M4 antag 27
Cc1csc(=O)n1CCC(=O)OCc1nnc(-c2ccc(Cl)cc2)o1	none
COC(=O)C1CCN(Cc2ccc(C)cc2)CC1	none
Cc1ccc(-c2csc(NC(=O)c3ccc(-c4ccccc4)cc3)n2)o1	M4 antag 40
C[C@H]1[C@H](NC(=O)C(=NOC(C)(C)C(=O)O)c2csc(N)n2)C(=O)N1S(=O)(=O)O	none
CC(=O)c1cccc(NC(=O)C(C)OC(=O)Cc2c[nH]c3ccccc23)c1 (stereo not drawn)	none
CC(C)c1ccc(S(=O)(=O)Nc2ccc(SC(F)F)cc2)cc1	M4 antag 28
COc1cccc(C(C(=O)NCc2ccccc2)N2CCN(c3ccccc3F)CC2)c1OC (stereo not drawn)	none
Cc1ccc(CS(=O)(=O)c2ncc(Cl)c(C(=O)Nc3ccc(OC(F)F)cc3)n2)cc1	M4 antag 55.8
C=CC[n+]1c(/C=C2\C=Cc3cc(C)ccc3N2CC)ccc2ccccc21	M5 antag 37, M4 antag 33
Cc1ccc(S(=O)(=O)N2CCN(C(=O)c3sccc3-c3ccccc3)CC2)cc1	M5 antag 30
O=C(NCCCN1CCOCC1)c1ccc2c(c1)N(Cc1cccc(Cl)c1)C(=O)CS2	M4 antag 36
Cc1ccc(C(C)NC(=O)/C(C#N)=C\c2c(C)[nH]c3ccccc23)cc1 (stereo not drawn)	M5 ag 27
CCOc1cc(/C=C2\CN(C)C/C(=C\c3ccc(O)c(OCC)c3)C2=O)ccc1O	none
COc1ccc(C)cc1S(=O)(=O)N1CCN(C(=O)c2ncoc2-c2ccc(C)cc2)CC1	none
O=C(CCSc1nnc(-c2ccncc2)o1)Nc1ccccc1	none
CCCn1cnc2c(=O)oc3ccccc3c21	CHRM5 PAM 30.1
C[N+]1(CCCOC(=O)C2(c3ccccc3)CCCC2)CCOCC1	M5 antag 87, M4 antag 78
O=C1C(Cl)=C(Nc2ccc(O)cc2)C(=O)c2ccccc21	M5 antag 41, M4 antag 64
CC(=O)SCC[N+](C)(C)C	M5 ag 63
CN(C)CCCN1c2ccc(O)cc2Sc2ccc(Cl)cc21	M5 antag 55.8, M4 antag 44.4
CC[n+]1c(C)sc2c(C)cc(C)cc21	CHRM5 PAM 27
CCn1c(=O)n(CCc2ccccc2)c(=O)c2c3c(sc21)CCCC3	none
COc1ccc(-c2nn(-c3ccccc3)cc2CNC[C@H]2O[C@@H](n3cnc(C(N)=O)n3)[C@H](O)[C@@H]2O)cc1	none
CCOc1ccccc1N(C)C(=O)c1cn(C)c(=O)c2ccccc12	none
O=c1c2ccccc2nc(/C=C/c2cc(Br)ccc2O)n1CCCO	none
O=C(Nc1ccc(N2CCOCC2)c(S(=O)(=O)Nc2ccccc2Cl)c1)c1ccccc1	none
COc1cc(NC(=O)CN2C(=O)C(c3ccccc3)=NC23CCCCCC3)cc(OC)c1	CHRM4 PAM 21.2
Cc1ccc(-n2ncc3c2CC(C)(C)CC3NC(=O)CCc2c(C)noc2C)cc1 (stereo not drawn)	none
CC(=NNC(=O)c1cccc(S(=O)(=O)N2CCOCC2)c1)c1ccc(Cl)cc1	none
COc1ccc(NC(=O)NNS(=O)(=O)c2ccc(OC)c(OC)c2)c(OC)c1	CHRM5 PAM 18.2
COc1ccc(CNC(=O)COC(=O)[C@H](Cc2c[nH]c3ccccc23)NC(=O)c2cccs2)cc1	M4 antag 31
CC(C)(C)c1ccc(NC(=O)c2cc[n+]([O-])cc2)cc1	none
CCOc1ccc(NC(=O)CN(C)C(=O)c2cc(S(=O)(=O)N3CCCCC3)ccc2C)cc1OCC	none
O=C(COC(=O)c1cccc(Br)c1)NCC1CCCO1 (stereo not drawn)	none
CCOC(=O)CCc1c(C)c2ccc(OCC(=O)N(CC)CC)c(C)c2oc1=O	M4 antag 36
CCC1CCCCN1S(=O)(=O)c1ccc(NC(=O)c2nc(S(C)(=O)=O)ncc2Cl)cc1 (stereo not drawn)	M4 antag 58.6
N#Cc1cccc(C(=O)C(=O)N2CCCN(Cc3ccc(F)cc3)CC2)c1	none
Cc1cc(C)cc(-c2nnc(SCC(=O)NCC3CCCO3)o2)c1 (stereo not drawn)	CHRM4 PAM 23.0
CCCCN1C(=O)C(CC(=O)NCCCCc2ccccc2)CC(C(=O)N2CCCCCC2)=C1C (stereo not drawn)	none
COC(=O)CCCn1cc(CN(C)C2CN(Cc3cn(CCCC(=O)OC)nn3)S(=O)(=O)C2)nn1 (stereo not drawn)	none
